# RBBP9 inh – blocks human serine hydrolase RBBP9; O75884; recombinant RBBP9, FP-Rh probe fluorescence polarization; AID 1515; inhibition, % at 7.94 µM; actives 0.2% (n = 220,000);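 active = inhibition above the campaign mean of all tested compounds plus 3 SD, cut at about 14% in these data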;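 also: plate controls were DMSO wells with RBBP9 for no effect and wells lacking RBBP9 protein for full effect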
# Target sequence (O75884 whole entry, looked up): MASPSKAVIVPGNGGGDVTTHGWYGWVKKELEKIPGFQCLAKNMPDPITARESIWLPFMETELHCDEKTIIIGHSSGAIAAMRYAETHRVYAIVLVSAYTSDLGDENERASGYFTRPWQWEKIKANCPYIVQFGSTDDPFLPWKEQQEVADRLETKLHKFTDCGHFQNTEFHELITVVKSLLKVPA
#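 Material: RBBP9 protein. Amount: RBBP9 at 2.5 µM in dispensed solution, before mixing. Schedule: 30 min then 45 min, 25 °C. Medium: Tris buffer pH 8.0, NaCl, Pluronic. Measured by: fluorescence polarization. Measure: percent inhibition from mP, scaled between DMSO and no-protein wells. Replication: one well per compound.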
# pPAFAH inh – inhibitors of human plasma PAF acetylhydrolase (pPAFAH) | AID 463082 | recombinant pPAFAH, FP-rhodamine probe fluorescence polarization | actives 1.5% (n = 330,000) | inhibition, % at 3.39 µM;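 active = inhibition above the mean inhibition across the screen plus 3 SD, cut at about 25% in these data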;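 also: inhibitors block binding of the rhodamine activity-based probe so polarization drops; 0% = enzyme with DMSO and 100% = wells lacking pPAFAH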
# PAFAH2 inh – PAFAH2 (human) inhibition; Q99487; recombinant PAFAH2, FP-rhodamine activity probe, fluorescence polarization; inhibition, % at 3.39 µM; actives 0.99% (n = 340,000); AID 492956;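 active = inhibition above the mean over all tested compounds plus 3 SD, cut at about 30% in these data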;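 also: inhibitors block probe labeling of enzyme so polarization drops; 0% = enzyme with DMSO and 100% = wells lacking PAFAH2 protein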
# PAFAH1B2 FP inh – PAFAH1B2 (human) inhibition; actives 1.2% (n = 340,000); P68402; inhibition, % at 3.39 µM; AID 492953; recombinant PAFAH1B2, FP-rhodamine activity probe, fluorescence polarization;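 active = inhibition above the mean of all tested compounds plus 3 SD, cut at about 24% in these data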;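 also: 0% = enzyme with DMSO and 100% = wells lacking PAFAH1B2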
# Target sequence (P68402 whole entry, looked up): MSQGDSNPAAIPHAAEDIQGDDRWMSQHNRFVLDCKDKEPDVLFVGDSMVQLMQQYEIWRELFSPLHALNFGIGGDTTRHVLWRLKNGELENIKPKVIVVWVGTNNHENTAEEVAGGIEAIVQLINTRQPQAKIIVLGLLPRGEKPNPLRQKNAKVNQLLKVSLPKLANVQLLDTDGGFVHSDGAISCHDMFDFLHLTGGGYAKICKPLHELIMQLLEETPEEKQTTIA
# PAFAH1B3 FP inh – inhibitors of human PAFAH1B3 | recombinant PAFAH1B3, FP-rhodamine probe, fluorescence polarization | inhibition, % at 3.39 µM | actives 0.28% (n = 340,000);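 active = inhibition above the screen-wide average of all tested compounds plus 3 SD, cut at about 25% in these data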;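 also: 0% = enzyme with DMSO only and 100% = wells lacking PAFAH1B3 protein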
# PAFAH1B3 confirm – PAFAH1B3 (human) inhibition, confirmed; actives 30% (n = 390); recombinant PAFAH1B3, FP-Rh activity-based probe, fluorescence polarization; shares compounds with PAFAH1B3 FP inh; inhibition, % at 3.39 µM;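 active = average inhibition over triplicate runs above the hit cutoff set in the earlier primary screen, cut at about 25% in these data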;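 also: 0% = enzyme with DMSO and 100% = wells lacking PAFAH1B3 protein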
# An asterisk follows results filed as active; · = not tested or not shown. Most compounds without a hit are left out; they make up all but 2.7% or so of the library.
SMILES,RBBP9 inh,pPAFAH inh,PAFAH2 inh,PAFAH1B2 FP inh,PAFAH1B3 FP inh,PAFAH1B3 confirm
CC(C)(C)c1nnc2sc(SCC(=O)c3ccc(Cl)cc3)nn2c1=O,-7.7,1.3,-2.4,8.1,26.8*,14.3
CN(O)/C=c1/ccc2c(n1)C(=O)C=CC=2,4.5,6.9,11.3,7.9,35.0*,44.9*
O=C(NC1=C(NC2CCS(=O)(=O)C2)C(=O)c2ccccc2C1=O)c1ccccc1 (stereo not given),-1.6,7.9,12.7,12.8,66.2*,36.2*
Cc1nc2ccc(C(=O)N/N=C/c3cc([N+](=O)[O-])ccc3O)cc2[nH]1,1.4,13.4,1.1,6.8,26.6*,23.6
CCn1c(C)nc2cc(C(=O)NNC(=S)Nc3ccc(OC)cc3)ccc21,-10.6,3.2,10.3,-1.9,2.8,·
S=c1[nH]nc(-c2ccccc2)n1Cc1ccccc1,1.8,1.2,-1.4,11.5,7.2,·
CN(C(=O)c1ccc(OC2CCN(C(=O)c3cccnc3)CC2)cc1)C1CCCCC1,-2.8,3.4,6.3,5.3,3.3,·
O=C(Cn1nnc2ccccc2c1=O)N1CCOCC1,-2.7,4.3,-0.1,1.4,4.5,·
Cc1cc(OC(=O)c2cccc(F)c2)c([N+](=O)[O-])c(=O)[nH]1,·,1.2,-2.8,4.2,1.2,·
CCN(CC)c1ccc(/C=N/NC(=O)c2ccc3nc[nH]c3c2)c(O)c1,6.9,17.0,19.3,23.1,26.5*,22.3
O=C(O)CCCN1C(=O)/C(=C\c2ccco2)SC1=S,-6.9,·,10.2,-1.1,6.4,·
O=Cc1ccc(O)c2ncccc12,-3.0,·,10.2,10.4,29.3*,25.0
COc1ccccc1NC(=O)NNC(=O)c1cc2ccccc2cc1O,·,22.1,1.5,9.8,31.8*,44.6*
O=C(NN=C1CCCCC1)c1ccccc1OCc1ccc(F)cc1,-1.6,8.8,-9.2,-1.3,6.3,·
C=CCn1c(O)c(N=Nc2ccccc2O)c2ccccc21,·,14.0,4.2,13.4,26.2*,12.6
Cc1ccc2c(c1)-n1c(nc3ccc(C)cc3c1=O)C(Cc1ccc(O)cc1)NC2=O (stereo not given),·,-1.0,·,·,·,·
O=C(N/N=C1\C/C(=N\NC(=O)c2ccncc2)c2ccccc21)c1ccncc1,-1.1,22.0,21.8,13.6,27.6*,12.3
CC(C)[C@H](NC(=O)C1CC(=O)N(c2ccc3c(c2)OCO3)C1)C(=O)NC1CCCC1 (stereo not given in full),·,8.7,5.8,1.5,2.8,·
COc1cc(C(=O)c2nccc3cc(OC)c(OC)cc23)c([N+](=O)[O-])cc1OC,3.7,1.7,1.8,2.0,40.5*,7.9
O=c1[nH]c(Nc2ccc(F)cc2)cc2ccccc12,0.9,11.2,6.0,10.3,56.3*,20.0
CC(C)n1cnc2c(NCc3ccccc3)cc(N[C@H](C)CO)cc21,·,9.7,18.5,12.3,42.6*,35.1*
Cn1cccc1C(=O)OCC(=O)c1cc2ccccc2o1,-4.4,22.9,18.1,1.2,1.5,·
CCC(C(=O)OCn1nnc2ccccc2c1=O)c1ccccc1 (stereo not given),-7.1,3.9,-2.9,8.1,10.6,·
O=C(Nc1ccccc1Cl)C1CCCN(c2ncnc3c2nc2n3CCCCC2)C1 (stereo not given),·,6.3,10.4,-3.7,7.6,·
O=C1C(Cl)=C(N2CCC(C(=O)O)CC2)C(=O)c2ccccc21,-6.1,12.8,20.8,22.5,41.3*,32.1*
SMILES,RBBP9 inh,pPAFAH inh,PAFAH2 inh,PAFAH1B2 FP inh,PAFAH1B3 FP inh,PAFAH1B3 confirm
CN=c1sc2c(n1C)C(=O)c1ccccc1C2=O,·,·,14.3,12.8,42.5*,29.3*
Cc1cc(NS(=O)(=O)c2ccc(Nc3nc(-c4sc(C)nc4C)cs3)cc2)no1,-4.9,·,·,·,·,·
N/C(Cc1cccc2ccccc12)=N\OC(=O)c1cccs1,0.2,15.1,-3.2,0.4,3.4,·
CC(=O)N1CCc2cc(S(=O)(=O)NCCC(=O)N3CCN(Cc4ccccc4)CC3)ccc21,-6.4,4.3,4.0,-0.2,-2.5,·
O=C(NNC(=O)c1ccc2ccccc2c1O)NC1CCCCC1,·,·,2.6,11.1,30.1*,24.8
c1ccc2c(c1)c1c(c3ccccc32)CN2CCCC2C1 (stereo not given),·,·,3.1,-1.1,4.0,·
O=C1C=C(N(CCO)Cc2ccccc2)c2ccccc2C1=O,-7.2,·,20.4,9.7,43.8*,28.9*
CCCN1CCCc2cc(CN)ccc21,0.9,20.8,9.8,1.1,29.8*,15.7
FC(F)(F)C1=Nc2cccc3cccc(c23)N1,·,·,-2.0,18.8,35.3*,40.2*
